Test results reported in ChEMBL document CHEMBL3621051, “Design and synthesis of 4-benzyl-1-(2H)-phthalazinone derivatives as novel androgen receptor antagonists” (Eur J Med Chem, 2015).
The source made the active and inactive calls. The calls are words filed in the database; no cut-off is given here.

Tests used:
PC-3 = experiment: Cytotoxicity against androgen-independent human PC3 cells assessed as inhibition of cell proliferation after 3 days by WST-8 assay; format: functional, cell-based
[1] = target: T1, Androgen receptor (Homo sapiens) (UniProt P10275); experiment: Agonist activity at wild type AR expressed in […] SC cells assessed as effect on cell proliferation by WST-8 assay; format: cell-based
T1 sequence (whole entry): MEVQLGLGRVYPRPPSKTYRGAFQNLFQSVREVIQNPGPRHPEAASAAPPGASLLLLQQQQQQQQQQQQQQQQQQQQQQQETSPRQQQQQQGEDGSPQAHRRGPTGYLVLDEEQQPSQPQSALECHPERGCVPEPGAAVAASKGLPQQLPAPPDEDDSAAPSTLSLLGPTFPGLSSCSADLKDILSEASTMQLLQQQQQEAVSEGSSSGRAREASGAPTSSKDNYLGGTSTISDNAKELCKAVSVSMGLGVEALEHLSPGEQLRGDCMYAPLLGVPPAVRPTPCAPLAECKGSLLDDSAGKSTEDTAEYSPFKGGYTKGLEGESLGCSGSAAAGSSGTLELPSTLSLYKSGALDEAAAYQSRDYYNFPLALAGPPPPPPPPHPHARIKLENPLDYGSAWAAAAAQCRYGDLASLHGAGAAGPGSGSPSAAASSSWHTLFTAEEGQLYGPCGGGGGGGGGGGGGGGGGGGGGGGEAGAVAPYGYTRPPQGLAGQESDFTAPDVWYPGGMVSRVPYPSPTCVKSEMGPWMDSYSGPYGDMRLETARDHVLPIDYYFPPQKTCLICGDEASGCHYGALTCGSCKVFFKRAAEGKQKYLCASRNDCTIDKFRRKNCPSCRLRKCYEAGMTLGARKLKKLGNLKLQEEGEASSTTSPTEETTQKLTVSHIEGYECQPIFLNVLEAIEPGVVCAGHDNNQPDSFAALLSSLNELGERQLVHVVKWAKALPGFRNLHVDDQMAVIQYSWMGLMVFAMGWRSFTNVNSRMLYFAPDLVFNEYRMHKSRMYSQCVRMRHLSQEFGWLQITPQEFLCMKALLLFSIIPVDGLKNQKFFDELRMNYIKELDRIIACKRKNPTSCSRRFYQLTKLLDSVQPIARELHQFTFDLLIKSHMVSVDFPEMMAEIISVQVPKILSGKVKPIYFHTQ

Androgen receptor = target: T2, Androgen receptor (Homo sapiens, UniProt P10275); experiment: Displacement of [3H]-DHT from human GST fused AR-LBD (627 to 919 amino acids) transfected in Escherichia coli HB 101 after 15 hrs by liquid scintillation counting assay
T2 sequence (P10275 whole entry): T1 sequence (whole entry)
In short: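 Crude sonicated lysate in TEGDM was diluted to 0.3-0.5 mg/mL protein. Incubation was in the dark at 4°C for 15 h with 4 nM [3H]-DHT and 1 µM triamcinolone acetonide (final). Free ligand was removed with dextran/γ-globulin-coated charcoal, and the supernatant counted by liquid scintillation; ≥duplicate.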

Question: Which inhibition (PC-3) does the source give for `O=c1[nH]nc(Cc2c(Cl)ccc(Cl)c2Cl)c2ccccc12` here?
Answer: The inhibition was “inactive”.

Question: And the Activity [1]?
Answer: The Activity was “inactive”.

Question: What about the IC50 (Androgen receptor) of the same molecule?
Answer: The IC50 was 56.7 µM.

Question: For `CC(=O)Nc1ccc(Cc2n[nH]c(=O)c3ccccc23)cc1`, which Activity [1] is on record?
Answer: Its Activity is “inactive”.

Question: `CS(=O)(=O)Nc1ccccc1Cc1n[nH]c(=O)c2ccccc12` was tested. Which Activity [1] did it give?
Answer: Its Activity is “inactive”.

Question: Which Activity [1] does the source give for `O=c1[nH]nc(Cc2c(F)cccc2F)c2ccccc12` here?
Answer: Its Activity is “inactive”.

Question: Which results are given for `O=c1[nH]nc(Cc2c(Cl)cccc2Cl)c2ccccc12`?
Answer: inhibition (PC-3): inactive; Activity [1]: inactive; IC50 (Androgen receptor): 10.9 µM

Question: With `CC(=O)Nc1ccccc1Cc1n[nH]c(=O)c2ccccc12` as the molecule, how does the Activity [1] read?
Answer: The Activity was “inactive”.

Question: How did the inhibition (PC-3) turn out when `O=c1[nH]nc(Cc2ccccc2[N+](=O)[O-])c2ccccc12` was run?
Answer: Its inhibition is “inactive”.

Question: What about the Activity [1] of the same molecule?
Answer: The Activity was “inactive”.

Question: And the IC50 (Androgen receptor)?
Answer: The IC50 was greater than 100 µM.

Question: With `O=C(Nc1ccccc1Cc1n[nH]c(=O)c2ccccc12)C(F)(F)F` as the molecule, how does the Activity [1] read?
Answer: The Activity was “inactive”.

Question: How did the inhibition (PC-3) turn out when `Oc1nnc(Cc2ccccc2Cl)c2ccccc12` was run?
Answer: The inhibition was “inactive”.

Question: What about the Activity [1] of the same molecule?
Answer: Its Activity is “inactive”.

Question: And the IC50 (Androgen receptor)?
Answer: The IC50 was 85.4 µM.

Question: With `O=C(Nc1ccc(Cc2n[nH]c(=O)c3ccccc23)cc1)C(F)(F)F` as the molecule, how does the Activity [1] read?
Answer: Its Activity is “inactive”.

Question: For `O=C(O)c1ccccc1Cc1n[nH]c(=O)c2ccccc12`, which Activity [1] is on record?
Answer: The Activity was “inactive”.

Question: For `CCN(CC)c1ccc(Cc2n[nH]c(=O)c3ccccc23)cc1`, which Activity [1] is on record?
Answer: Its Activity is “inactive”.

Question: How did the Activity [1] turn out when `O=c1[nH]nc(Cc2ccccc2)c2ccccc12` was run?
Answer: The Activity was “inactive”.

Question: How did the Activity [1] turn out when `CC(C)(O)C(=O)Nc1ccc([N+](=O)[O-])c(C(F)(F)F)c1` was run?
Answer: Its Activity is “inactive”.

Question: `O=[N+]([O-])c1ccc(Cc2nnc(O)c3ccccc23)cc1` was tested. Which Activity [1] did it give?
Answer: Its Activity is “inactive”.

Question: `CS(=O)(=O)Nc1ccc(Cc2n[nH]c(=O)c3ccccc23)cc1` was tested. Which Activity [1] did it give?
Answer: The Activity was “inactive”.

Question: For `Nc1ccc(Cc2n[nH]c(=O)c3ccccc23)cc1`, which Activity [1] is on record?
Answer: Its Activity is “inactive”.

Question: With `CCN(CC)c1ccccc1Cc1n[nH]c(=O)c2ccccc12` as the molecule, how does the Activity [1] read?
Answer: The Activity was “inactive”.

Question: With `Cc1cccc(C)c1Cc1n[nH]c(=O)c2ccccc12` as the molecule, how does the inhibition (PC-3) read?
Answer: Its inhibition is “inactive”.

Question: And the Activity [1]?
Answer: Its Activity is “inactive”.

Question: And the IC50 (Androgen receptor)?
Answer: Its IC50 is 84.3 µM.

Question: `O=c1[nH]nc(Cc2ccccc2C(F)(F)F)c2ccccc12` was tested. Which Activity [1] did it give?
Answer: Its Activity is “inactive”.

Question: For `O=c1[nH]nc(Cc2ccccc2F)c2ccccc12`, which Activity [1] is on record?
Answer: Its Activity is “inactive”.

Question: How did the Activity [1] turn out when `CNc1ccccc1Cc1n[nH]c(=O)c2ccccc12` was run?
Answer: The Activity was “inactive”.

Question: How did the Activity [1] turn out when `Cc1ccccc1Cc1n[nH]c(=O)c2ccccc12` was run?
Answer: The Activity was “inactive”.

Question: With `CN(C)c1ccc(Cc2n[nH]c(=O)c3ccccc23)cc1` as the molecule, how does the Activity [1] read?
Answer: Its Activity is “inactive”.

Question: Which Activity [1] does the source give for `CCNc1ccccc1Cc1n[nH]c(=O)c2ccccc12` here?
Answer: Its Activity is “inactive”.

Question: Which inhibition (PC-3) does the source give for `Nc1ccccc1Cc1n[nH]c(=O)c2ccccc12` here?
Answer: Its inhibition is “inactive”.

Question: What about the Activity [1] of the same molecule?
Answer: The Activity was “inactive”.

Question: And the IC50 (Androgen receptor)?
Answer: The IC50 was 45.2 µM.

Question: `CCNc1ccc(Cc2n[nH]c(=O)c3ccccc23)cc1` was tested. Which Activity [1] did it give?
Answer: Its Activity is “inactive”.

Question: Which Activity [1] does the source give for `COc1ccccc1Cc1n[nH]c(=O)c2ccccc12` here?
Answer: The Activity was “inactive”.

Question: `CNc1ccc(Cc2n[nH]c(=O)c3ccccc23)cc1` was tested. Which Activity [1] did it give?
Answer: Its Activity is “inactive”.

Question: How did the Activity [1] turn out when `CN(C)c1ccccc1Cc1n[nH]c(=O)c2ccccc12` was run?
Answer: The Activity was “inactive”.
